Data set [1] relates to Mus musculus. Description: Anticonvulsant activity in ip dosed Swiss mouse assessed as protection against maximal electroshock-induced seizure administered 30 mins before test. It counts as functional. Summed up:
(§1)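 Mice in groups of 8, each used once, given various i.p. doses of fresh solution at the stated pretreatment time before maximal electroshock. Protection percentages give dose-response lines by Litchfield-Wilcoxon. ED50 is the dose protecting 50% of mice against MES seizures, reported ± S.E.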

The subject of data set [2] is Mus musculus. Description: Protective index, ratio of TD50 for Swiss mouse administered 60 mins before test to ED50 for Swiss mouse administered 60 mins before test. In kind it is functional.
For data set [3], the system named is Mus musculus. Nature of the data set: Protective index, ratio of TD50 for Swiss mouse administered 30 mins before test to ED50 for Swiss mouse administered 30 mins before test. It counts as functional. The gist of the method: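 PI equals chimney-test TD50 divided by MES-test ED50, both determined after i.p. dosing at the same pretreatment time in groups of 8 mice.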

The nature of data set [4]: Neurotoxicity in ip dosed Swiss mouse assessed as delay in motor coordination administered 60 mins before test by chimney test. It counts as toxicity, organism-based. To be noted: in vivo. Summed up: (§2)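 Chimney test (Boissier). Mice must climb backward up a transparent tube (3 cm i.d., 30 cm long) within 60 s, and failure marks motor impairment. At least four groups of 8 mice receive various i.p. doses at the stated pretreatment time. TD50 comes from log-probit dose-response analysis (Litchfield-Wilcoxon), ± S.E.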

The test system of data set [5] is Mus musculus. Nature of the data set: Protective index, ratio of TD50 for Swiss mouse administered 120 mins before test to ED50 for Swiss mouse administered 120 mins before test. In kind it is functional.
Data set [6] in a line: Neurotoxicity in ip dosed Swiss mouse assessed as delay in motor coordination administered 120 mins before test by chimney test. To be noted: in vivo. In kind it is toxicity, organism-based. The gist of the method:
as §2

Data set [7] deals with Mus musculus. Nature of the data set: Anticonvulsant activity in ip dosed Swiss mouse assessed as protection against maximal electroshock-induced seizure administered 15 mins before test. In kind it is functional. The gist of the method:
as §1
On the technique in general: Protection in the maximal electroshock model is a classic sign of anticonvulsant action.

For data set [8], the system named is Mus musculus. Description: Anticonvulsant activity in ip dosed Swiss mouse assessed as protection against maximal electroshock-induced seizure administered 60 mins before test. In kind it is functional. The gist of the method: as §1
The subject of data set [9] is Mus musculus. Nature of the data set: Anticonvulsant activity in ip dosed Swiss mouse assessed as protection against maximal electroshock-induced seizure administered 120 mins before test. In kind it is functional. Summed up:
as §1

The subject of data set [10] is Mus musculus. Description: Protective index, ratio of TD50 for Swiss mouse administered 15 mins before test to ED50 for Swiss mouse administered 15 mins before test. In kind it is functional.
The nature of data set [11]: Neurotoxicity in ip dosed Swiss mouse assessed as delay in motor coordination administered 30 mins before test by chimney test. It counts as toxicity, organism-based. To be noted: in vivo. Summed up:
as §2

A short description of data set [12]: Neurotoxicity in ip dosed Swiss mouse assessed as delay in motor coordination administered 15 mins before test by chimney test. It counts as toxicity, organism-based. To be noted: in vivo. The gist of the method:
as §2

Data set [13] relates to Mus musculus. Nature of the data set: Anticonvulsant activity in Swiss mouse assessed as protection against maximal electroshock-induced seizure at 300 mg/kg, ip administered 15 mins before test. To be noted: route intraperitoneal. It counts as functional. Summed up: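 Mice in groups of 8, each used once, after 7 days' adaptation. Fixed 300 mg/kg dose given i.p. from freshly prepared solution, then maximal electroshock applied at the stated pretreatment time. Read-out is the percentage of the 8 mice protected against MES-induced seizures.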

Data set [14] deals with Brain. Description: Drug uptake in Swiss mouse brain assessed as per 1 mg of tissue at 300 mg/kg, ip. In kind it is ADME, organism-based. On the set-up: dose 300 mg/kg, route intraperitoneal. To be noted: in vivo.

Turning to `CCn1c(S)nnc1-c1cccc(Cl)c1`, the ED50 – broadly, the dose at which the effect has come halfway, by size or by number of responders – was 204 mg/kg in data set [1], 153 mg/kg in data set [7], 252 mg/kg in [8] and 320 mg/kg in [9]. Also, the “Ratio TD50/ED50” value in data set [2] came out at 2.9; in data set [3], 3.7; in data set [5], 2.8; in data set [10] it was 4.8. Moreover, the TD50 (in general, the dose at which the toxic effect under study appears in half of the subjects) at 1 h in data set [4] worked out at 742 mg/kg. The TD50 at 2 h in data set [6] worked out at 887 mg/kg. In data set [11], the TD50 at 0.5 h came to 753 mg/kg. Moreover, the TD50 at 0.25 h in [12] was determined as 731 mg/kg. Moreover, the Activity in data set [13] was 100%.
On to `CCCCCCCCCCCCn1c(-c2cccc(Cl)c2)n[nH]c1=S`, for which the Drug uptake entry in [14] is “Not Active”.
Regarding `CCCCn1c(-c2cccc(Cl)c2)n[nH]c1=S`, the ED50 in data set [1] was 77.8 mg/kg; in [7], 38.5 mg/kg; in [8] it was 156 mg/kg; in data set [9], 311 mg/kg. Also, the “Ratio TD50/ED50” value in [2] turned out to be 2.7; in [3], 5.2; in data set [5], 1.4; in data set [10], 10.3. Besides, the TD50 at 1 h in [4] turned out to be 414 mg/kg. Also, the TD50 at 2 h in data set [6] was 429 mg/kg. Also, the TD50 at 0.5 h in data set [11] came out at 405 mg/kg. The TD50 at 0.25 h in data set [12] was 398 mg/kg. The Activity in data set [13] turned out to be 100%.
On to `CCCCCn1c(-c2cccc(Cl)c2)n[nH]c1=S`, for which the ED50 was found to be 65.2 mg/kg in data set [1], 46.5 mg/kg in data set [7], 69.5 mg/kg in data set [8] and 147 mg/kg in [9]. Also, the “Ratio TD50/ED50” value in [2] is 4.4; in data set [3] it was 4.8; in data set [5], 2.7; in [10], 6.7. Further, the TD50 at 1 h in data set [4] is 303 mg/kg. Further, the TD50 at 2 h in [6] stood at 392 mg/kg. In data set [11], the TD50 at 0.5 h was determined as 310 mg/kg. Moreover, the TD50 at 0.25 h in data set [12] was determined as 310 mg/kg. Further, in data set [13], the Activity is listed as 100%.
As to `CCCCCCn1c(-c2cccc(Cl)c2)n[nH]c1=S`, the ED50 amounted to 68.3 mg/kg in [1], 47.6 mg/kg in [7], 98.1 mg/kg in [8] and 160 mg/kg in [9]. Also, the “Ratio TD50/ED50” value in [2] amounted to 4.7; in [3], 6.8; in [5], 2.8; in data set [10], 9.7. Further, the Activity in data set [13] is given as 100%.
As for `CCCCCCCn1c(-c2cccc(Cl)c2)n[nH]c1=S`, the ED50 in [1] turned out to be 65.2 mg/kg; in data set [7], 55.1 mg/kg; in [8] it was 102 mg/kg; in [9], 135 mg/kg. Further, the “Ratio TD50/ED50” value in data set [2] turned out to be 4.2; in data set [3], 6.5; in data set [5] it was 3.3; in data set [10] it was 7.5. Also, the TD50 at 1 h in data set [4] turned out to be 430 mg/kg. In data set [6], the TD50 at 2 h stood at 440 mg/kg. In addition, the TD50 at 0.5 h in data set [11] turned out to be 423 mg/kg. Further, the TD50 at 0.25 h in data set [12] came to 416 mg/kg. Besides, the Activity in data set [13] was 100%.
`CCCCCCCCCn1c(-c2cccc(Cl)c2)n[nH]c1=S`: the ED50 in data set [1] worked out at 130 mg/kg; in data set [7] it was 144 mg/kg; in data set [8] it was 105 mg/kg; in data set [9] it was 143 mg/kg. For the same molecule, the “Ratio TD50/ED50” value in data set [2] was found to be 6.1; in [3] it was 5.5; in [5] it was 4.6; in data set [10] it was 4.6. In addition, the TD50 at 1 h in [4] was found to be 640 mg/kg. Further, the TD50 at 2 h in data set [6] is 659 mg/kg. The TD50 at 0.5 h in data set [11] stood at 713 mg/kg. Moreover, the TD50 at 0.25 h in data set [12] is 667 mg/kg. The Activity in [13] worked out at 100%.
For the molecule `CCCC(CCC)C(=O)[O-].CCCC(CCC)C(=O)[O-].[Mg+2]` [MAGNESIUM VALPROATE], in data set [4], the TD50 at 1 h is 417 mg/kg. In addition, the TD50 at 2 h in [6] stood at 512 mg/kg. Moreover, the TD50 at 0.5 h in data set [11] was 373 mg/kg. Moreover, the TD50 at 0.25 h in data set [12] was found to be 363 mg/kg.

The values above are taken from ChEMBL document CHEMBL2311432, “Synthesis, characterization and preliminary anticonvulsant evaluation of some 4-alkyl-1,2,4-triazoles” (Eur J Med Chem, 2013).
